Compound activity (PubChem BioAssay)
Shown are actives, neighbours in structure and some others; about 4% of the full set was active somewhere.
Arr AP2 block: inhibitors of human beta-arrestin and AP2 interaction | 0.31% of 340,000 active | inhibition, % at 10 µM | FITC-arrestin peptide / GST-AP2 beads, flow cytometry; AP2 beta2 appendage carries R879A mutation | AID 504490;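 active means inhibition above a set limit, near 3 SD of compounds lacking own fluorescence, cut at about 54% in these data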
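System: GST-AP2 R879A glutathione beads; medium: PBS, Tween 20 0.05%, BSA 0.1%; reagent: fluorescein-tagged arrestin peptide at 50 nM final; schedule: pre-incubation 12 min, peptide binding 1 h, room temperature; detection: flow cytometry, FL1 (488/535 nm); read-out: inhibition as reduced fluorescein signal on beads, percent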
SENP1 inh: inhibitors of human SENP1 SUMO protease catalytic domain | Q9P0U3 | recombinant SENP1 catalytic domain, CyPet-SUMO1-YPet FRET cleavage | inhibition, % at 10 µM | 0.21% of 360,000 active;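 active means inhibition at least 30% at 10 µM, raw YFP signal under a set limit, fluorescence ratio 0.5 to 1.5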
Target sequence (Q9P0U3 419-644 limits assumed): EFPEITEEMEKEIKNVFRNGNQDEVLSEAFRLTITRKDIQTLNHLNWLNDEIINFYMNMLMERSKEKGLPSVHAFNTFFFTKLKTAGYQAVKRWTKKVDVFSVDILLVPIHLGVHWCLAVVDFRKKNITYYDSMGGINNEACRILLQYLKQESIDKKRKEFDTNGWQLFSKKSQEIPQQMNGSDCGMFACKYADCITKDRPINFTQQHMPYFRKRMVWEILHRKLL
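system = hSENP1 catalytic domain, recombinant | reagent = SFCypet-SUMO1-SFYpet substrate at 25 nM | doses = one dose per compound, 10 µM, 0.5% DMSO | incubation = enzyme reaction for 50 min at room temperature, dark | measured by = FRET, CFP and YFP emission | controls = no-enzyme low, enzyme-DMSO high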
NR3A LBD binder: modulates the human NR3A ligand-binding domain; Tm shift relative to glycine control, % at 25 µM; AID 1259313; NR3A LBD differential scanning fluorimetry, Tm shift; 0% = protein alone, 100% = glycine-bound protein; 2.5% of 340,000 active;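 active means melting temperature shift of at least 10% of the positive control shift, at one fixed dose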
Cardio protect: protects H9c2 cardiomyocytes from peroxide injury; H2O2 injury protection, ATPLite, 2 h; protection from H2O2 cell death, % at 20 µM; 0.63% of 360,000 active; AID 588492;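 active means compounds giving at least 50% protection of heart cells from peroxide-induced death in the single-dose screen, raw or plate-pattern-corrected value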
FAS TE block: FAS thioesterase (human) inhibition; AID 602261; inhibition, % at 15 µM; 0.67% of 360,000 active; P49327; recombinant FAS-TE, OMFH fluorogenic substrate, fluorescence endpoint;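 active means compounds whose normalised, plate-corrected inhibition of enzyme fluorescence in the single-dose primary screen is 50% or more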
hiPSC survival: hiPSC single-cell survival enhancement. ATPlite luminescence; 100% = ROCK inhibitor wells, 0% = DMSO. 0.044% of 360,000 active. survival enhancement, % at 20 µM; in the data active means survival enhancement above about 18%;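 further: cells exposed to compounds for 16 hours before the ATP read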
SENP1 conf: confirmation of human SENP1 SUMO protease inhibitors. shares compounds with SENP1 inh. recombinant SENP1, CyPet-SUMO1-YPet FRET cleavage. inhibition, % at 10 µM. 34% of 520 active. AID 651678; in the data active means inhibition mostly above about 35%, no sharp cut-off; inactive means mostly below about 32%
SENP1 kin conf: SENP1 (human) inhibition, kinetic confirmation | shares compounds with SENP1 inh | recombinant SENP1, CyPet-SUMO1-YPet FRET kinetic cleavage | inhibition, % at 10 µM | 26% of 520 active | AID 651690; in the data active means inhibition mostly above about 32%, no sharp cut-off; inactive means mostly below about 29%
Hits are given with their value; i = inactive; nt = no result given.

SMILES	Arr AP2 block	SENP1 inh	NR3A LBD binder	Cardio protect	FAS TE block	hiPSC survival	SENP1 conf	SENP1 kin conf
O=C(N/N=C/c1ccc(N2CCOCC2)cc1)c1ccc(O)cc1	i	34	i	i	i	i	i	i
CC(=O)Nc1ccc(C)c([N+](=O)[O-])c1	i	i	i	i	i	i	nt	nt
COc1ccccc1Nc1ncnc2c1cnn2-c1cccc(C)c1	i	i	i	i	i	i	nt	nt
O=C1NC[C@@H](CCCCN2C[C@H](Cc3ccc(O)cc3)N(CCc3ccccc3)C(=O)C2=O)N(CCC2CCCCC2)C1=O	nt	i	nt	nt	i	i	nt	nt
O=C1c2cc(Cl)ccc2-c2c(O)cc(Cl)cc21	i	49	14	i	i	i	i	i
Cc1nc2sccn2c(=O)c1S(=O)(=O)N1CCN(c2ccccc2F)CC1	nt	i	nt	i	i	i	nt	nt
COc1cccc(CN(C)C(=O)c2cccc(S(=O)(=O)Nc3cccc(C)c3)c2)c1OC	i	i	i	i	i	i	nt	nt
O=C(NCc1ccc(F)cc1)c1cc(C2CCCCN2C(=O)c2ccc(Cl)cc2)on1 (centres undefined)	nt	i	nt	i	i	i	nt	nt
COC(=O)/C=c1/s/c(=C(\C#N)C(=O)NCc2ccco2)n(-c2ccc(C)cc2)c1=O	i	37.1	i	i	i	i	i	i
S=C(NCc1ccccc1)Nc1ccc2cn[nH]c2c1	i	i	i	i	i	i	nt	nt
CC(C)Oc1cccc(C(=O)NC(=S)Nc2ccc3c4c(cccc24)CC3)c1	i	36.8	i	i	i	i	i	i
CC1=C(C(=O)N(C)C)CC(CC(=O)NCc2cccs2)C(=O)N1Cc1ccc(C(C)(C)C)cc1 (centres undefined)	nt	i	nt	i	i	i	nt	nt
COc1cccc(N=Cc2ccc(O)cc2O)c1	i	36	i	i	i	i	i	i
COc1ccc(Cl)cc1CNC[C@H]1O[C@@H](n2cnc3c(=O)[nH]c(N)nc32)[C@H](O)[C@@H]1O	nt	i	nt	i	i	i	nt	nt
CC1=C(C(=O)Nc2ccccc2)C(c2ccco2)C(C#N)=C(SCC(=O)Nc2cccc(C)c2C)N1 (centres undefined)	i	i	i	i	i	i	nt	nt
CCOC(=O)C1=C(c2ccccc2)NC(=O)NC1c1cc(Cl)c(O)c(OC)c1 (centres undefined)	i	31.8	i	i	i	i	i	i
Cc1ccc(NCSc2ccc(Cl)cc2)cc1	i	i	i	i	i	i	nt	nt
O=S(=O)(N/N=C/c1ccc(N2CCOCC2)cc1)c1ccccc1	i	37	i	i	i	i	i	i
O=C(O)C1C(c2ccccc2)C(C(=O)OCCCO)C1c1ccccc1 (centres undefined)	i	i	i	i	i	i	nt	nt
CCn1c(C)nc2cc(C(=O)N/N=C/c3ccc(N4CCOCC4)cc3)ccc21	i	35	i	i	i	i	i	i
COc1cc(-c2cnc3c(NC(C)=O)cc(-c4ccc(N5CCN(C)CC5)cc4)cn23)cc(OC)c1OC	nt	33.7	nt	i	i	i	i	i
N#C/C(=C\c1ccco1)C(=O)Nc1ccc(S(N)(=O)=O)cc1	i	i	i	i	i	i	nt	nt
Cc1ccc(S(=O)(=O)CCSc2nc(C)cc(C(F)(F)F)c2C#N)cc1	i	72	i	i	i	i	i	i
Cc1ccc(NC(=O)c2cc([N+](=O)[O-])ccc2N2CCOCC2)cc1S(=O)(=O)N1CCOCC1	i	i	i	i	i	i	nt	nt
O=C(COC(=O)c1cccc(S(=O)(=O)N2CCOCC2)c1)Nc1ncc(Cl)cc1Cl	i	i	i	i	i	i	nt	nt
Cc1cc2c(cc1C)-n1nnnc1C(N1CCN(C(=O)OCc3ccccc3)CC1)C(=O)N2 (centres undefined)	nt	i	nt	nt	nt	nt	nt	nt
N#CCSc1ccccc1NC(=O)COC(=O)Cc1c[nH]c2ccccc12	i	42.6	i	i	i	i	i	i
NC(=O)C1CCN(C(=O)CCn2c(=O)oc3ccccc32)CC1	i	33	i	i	i	i	i	i
COc1cc(Cc2nc3ccccc3n2C(C)c2nc3ccccc3[nH]2)cc(OC)c1 (centres undefined)	nt	i	nt	nt	nt	nt	nt	nt
